Source: ChEMBL document CHEMBL1629587, “Discovery of a small-molecule inhibitor of {beta}-1,6-glucan synthesis” (2009)
≈ marks a conversion by molar mass, not a printed value. Calls of active or inactive are those of the source. No cut-off for these calls is given here.

Columns and labels:
Candida albicans [1] = experiment: Inhibition of hyphal elongation of Candida albicans ATCC 24433 at 16 ug/ml after 24 hrs by microscopy; type: functional, organism-based
Summary of the method: (§1)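 Hyphae induced in HFM-7 medium (Lee's medium also used) on type I collagen-coated wells, drug 0, 1, 4 or 16 μg/ml; static culture at 37°C, viewed by light microscopy after 6 h or 24 h.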

Saccharomyces cerevisiae [2] = experiment: Fungicidal activity against Saccharomyces cerevisiae YPH500 after 24 hrs by microdilution method; type: functional; settings: YPH500, 24 h
Summary of the method: (§2)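 Fungicidal concentration: after the MIC plate read, 4 μl from each well transferred into 200 μl MOPS-buffered RPMI, incubated 24 h at 30°C; MFC = lowest drug concentration with no visible growth.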

Saccharomyces cerevisiae [3] = experiment: Inhibition of chitin synthesis in Saccharomyces cerevisiae AY-10 assessed as reduction in [14C]glucose incorporation at 0.078 to 1.25 ug/ml after 3 hrs; type: functional, organism-based
Summary of the method: (§3)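 Exponential cells in RPMI 1640 at A595 about 0.6, pulse-labelled with [14C]glucose 2 μCi/ml plus drug at 30°C, sampled at 1 and 3 h. Cell wall fractionated: mannan from 3% NaOH extracts at 80°C by Fehling's reaction; residue digested with Zymolyase 100T (1 mg/ml), insoluble part = chitin; β-1,3-glucan = total glucan minus dialysed β-1,6-glucan. Scintillation counting; % change versus untreated.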

Saccharomyces cerevisiae [4] = experiment: Inhibition of chitin synthesis in Saccharomyces cerevisiae AY-10 assessed as reduction in [14C]glucose incorporation at 0.078 to 1.25 ug/ml after 1 hr; type: functional, organism-based; summary of the method: as §3
Candida tropicalis [5] = experiment: Fungicidal activity against Candida tropicalis TIMM0313 after 24 hrs by microdilution method; type: functional; settings: TIMM0313, 24 h; summary of the method: as §2
Aspergillus flavus = experiment: Antifungal activity against Aspergillus flavus ATCC 64025 after 24 hrs by microdilution method; type: functional; settings: ATCC 64025, 24 h
Summary of the method: (§4)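 CLSI broth microdilution run at 30°C instead of standard temperature; starting inoculum 1 × 10^3 to 3 × 10^3 cells/ml; DMSO under 1% final. Endpoints: MIC-0 = lowest concentration giving an optically clear well; MIC-2 = 50% drop versus drug-free control in absorbance at 570 nm with alamar blue redox indicator, used because treated cells clump.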

Saccharomyces cerevisiae [6] = experiment: […] activity against Saccharomyces cerevisiae AY-10 transformed with pRS416-13 carrying ADP1 gene after 24 hrs by microdilution method; type: functional; settings: AY-10, 24 h
Candida albicans [7] = experiment: Antifungal activity against Candida albicans ATCC 24433 after 24 hrs by microdilution method; type: functional; settings: ATCC 24433, 24 h; summary of the method: as §4
Candida albicans [8] = experiment: Induction of multibudding phenotype in Candida albicans ATCC 24433 after 18 hrs by microscopy; type: functional, organism-based
Summary of the method: (§5)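 Exponential-phase cells suspended in RPMI 1640 with or without drug (2 μg/ml shown), shaken gently 18 h at 30°C, fixed in 3% glutaraldehyde in 0.1 M phosphate buffer, inspected by inverted light microscopy.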

Clavispora lusitaniae = experiment: Antifungal activity against Candida lusitaniae ATCC 200951 after 24 hrs by microdilution method; type: functional; settings: ATCC 200951, 24 h; summary of the method: as §4
Saccharomyces cerevisiae [9] = experiment: Fungicidal activity against Saccharomyces cerevisiae CT-1a mutant after 24 hrs by microdilution method; type: functional
Candida parapsilosis = experiment: Antifungal activity against Candida parapsilosis IFO1396 after 24 hrs by microdilution method; type: functional; settings: Lodderomyces parapsilosis, IFO1396, 24 h; summary of the method: as §4
Candida albicans [10] = experiment: Inhibition of hyphal elongation of Candida albicans ATCC 24433 at 1 ug/ml after 24 hrs by microscopy; type: functional, organism-based; summary of the method: as §1
Saccharomyces cerevisiae [11] = experiment: Inhibition of mannan synthesis in Saccharomyces cerevisiae AY-10 assessed as reduction in [14C]glucose incorporation at 0.078 to 1.25 ug/ml after 1 hr; type: functional, organism-based; summary of the method: as §3
Aspergillus terreus = experiment: Antifungal activity against Aspergillus terreus ATCC 28301 after 24 hrs by microdilution method; type: functional; settings: ATCC 28301, 24 h; summary of the method: as §4
Saccharomyces cerevisiae [12] = experiment: […] activity against Saccharomyces cerevisiae AY-10 after 24 hrs by microdilution method; type: functional; settings: AY-10, 24 h
Aspergillus sp. = experiment: Antifungal activity against Aspergillus sp. at 32 ug/ml after 24 hrs by microdilution method; type: functional, organism-based; summary of the method: as §4
Candida albicans [13] = experiment: Fungicidal activity against Candida albicans ATCC 24433 after 24 hrs by microdilution method; type: functional; settings: ATCC 24433, 24 h; summary of the method: as §2
Candida tropicalis [14] = experiment: Antifungal activity against Candida tropicalis ATCC 200956 after 24 hrs by microdilution method; type: functional; settings: ATCC 200956, 24 h; summary of the method: as §4
Staphylococcus aureus = experiment: Antibacterial activity against Staphylococcus aureus 209P; type: functional
Candida albicans [15] = experiment: Inhibition of hyphal elongation of Candida albicans ATCC 24433 at 1 ug/ml after 6 hrs by microscopy; type: functional, organism-based; summary of the method: as §1
Cryptococcus neoformans = experiment: Antifungal activity against Cryptococcus neoformans ATCC 90112 after 24 hrs by microdilution method; type: functional; settings: ATCC 90112, 24 h; summary of the method: as §4
Candida tropicalis [16] = experiment: Antifungal activity against Candida tropicalis TIMM0313 after 24 hrs by microdilution method; type: functional; settings: TIMM0313, 24 h; summary of the method: as §4
PC-6 = experiment: Cytotoxicity against human PC6 cells; type: functional
Summary of the method: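 Human PC-6 lung cancer cells; growth inhibition read as GI50; DMSO kept below 0.5% final for human cells.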

Saccharomyces cerevisiae [17] = experiment: […] activity against Saccharomyces cerevisiae AY-10 transformed with empty vector pRS416 after 24 hrs by microdilution method; type: functional; settings: AY-10, 24 h
Saccharomyces cerevisiae [18] = experiment: Fungicidal activity against Saccharomyces cerevisiae AY-10-R16 mutant after 24 hrs by microdilution method; type: functional; settings: AY-10-R16, 24 h
Saccharomyces cerevisiae [19] = experiment: Fungicidal activity against Saccharomyces cerevisiae CT-2a mutant after 24 hrs by microdilution method; type: functional
Saccharomyces cerevisiae [20] = experiment: Induction of multibudding phenotype in Saccharomyces cerevisiae YPH500 after 18 hrs by microscopy; type: functional, organism-based; summary of the method: as §5
Candida albicans [21] = experiment: Inhibition of hyphal elongation of Candida albicans ATCC 24433 at 16 ug/ml after 6 hrs by microscopy; type: functional, organism-based; summary of the method: as §1
Saccharomyces cerevisiae [22] = experiment: Antifungal activity against Saccharomyces cerevisiae YPH500 after 24 hrs by microdilution method; type: functional; settings: YPH500, 24 h
Summary of the method: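 CLSI broth microdilution, incubated at 30°C, starting inoculum 1 × 10^3 to 3 × 10^3 cells/ml; drugs from DMSO, final DMSO below 1%. MIC-0 is the lowest concentration giving an optically clear well. MIC-2 is read with alamar blue as a 50% drop in A570 versus the drug-free control; both endpoints were recorded.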

Saccharomyces cerevisiae [23] = experiment: […] activity against Saccharomyces cerevisiae AY-10 transformed with pRS416-31 carrying KRE6 gene after 24 hrs by microdilution method; type: functional; settings: AY-10, 24 h
Trichosporon asahii = experiment: Antifungal activity against Trichosporon asahii ATCC 90039 at 32 ug/ml after 24 hrs by microdilution method; type: functional, organism-based; summary of the method: as §4
Saccharomyces cerevisiae [24] = experiment: Fungicidal activity against Saccharomyces cerevisiae AY-10-R4 mutant after 24 hrs by microdilution method; type: functional; settings: AY-10-R4, 24 h
Nakaseomyces glabratus [25] = experiment: Fungicidal activity against Candida glabrata IFO0622 after 24 hrs by microdilution method; type: functional; settings: IFO0622, 24 h; summary of the method: as §2
Nakaseomyces glabratus [26] = experiment: Antifungal activity against Candida glabrata IFO0622 after 24 hrs by microdilution method; type: functional; settings: IFO0622, 24 h; summary of the method: as §4

CCc1c(C)c(C#N)c2nc3ccccc3n2c1NCCN(CC)CC
inhibition (Candida albicans [1]): Active | MFC (Saccharomyces cerevisiae [2]): > 32 mg/L | inhibition (Saccharomyces cerevisiae [3]): inactive | inhibition (Saccharomyces cerevisiae [4]): inactive | MFC (Candida tropicalis [5]): > 32 mg/L | MIC (Aspergillus flavus): > 32 mg/L | MIC50 (Aspergillus flavus): > 32 mg/L | MIC (Saccharomyces cerevisiae [6]): 4 mg/L (≈ 11.4 µM) | MIC (Candida albicans [7]): 32 mg/L (≈ 91.6 µM) | MIC50 (Candida albicans [7]): 8 mg/L (≈ 22.9 µM) | Activity (Candida albicans [8]): Active | MIC (Clavispora lusitaniae): 16 mg/L (≈ 45.8 µM) | MIC50 (Clavispora lusitaniae): 8 mg/L (≈ 22.9 µM) | MIC (Saccharomyces cerevisiae [9]): 8 mg/L (≈ 22.9 µM) | MIC (Candida parapsilosis): > 32 mg/L | MIC50 (Candida parapsilosis): 4 mg/L (≈ 11.4 µM) | inhibition (Candida albicans [10]): Active | inhibition (Saccharomyces cerevisiae [11]): inactive | MIC (Aspergillus terreus): > 32 mg/L | MIC50 (Aspergillus terreus): > 32 mg/L | MIC (Saccharomyces cerevisiae [12]): 2 mg/L (≈ 5.72 µM) | Activity (Aspergillus sp.): inactive | MFC (Candida albicans [13]): > 32 mg/L | MIC (Candida tropicalis [14]): 1 mg/L (≈ 2.86 µM) | MIC50 (Candida tropicalis [14]): 1 mg/L (≈ 2.86 µM) | MIC (Staphylococcus aureus): > 32 mg/L | inhibition (Candida albicans [15]): Active | MIC (Cryptococcus neoformans): > 32 mg/L | MIC50 (Cryptococcus neoformans): > 32 mg/L | MIC (Candida tropicalis [16]): 8 mg/L (≈ 22.9 µM) | MIC50 (Candida tropicalis [16]): 1 mg/L (≈ 2.86 µM) | GI50 (PC-6): > 16 mg/L | MIC (Saccharomyces cerevisiae [17]): 2 mg/L (≈ 5.72 µM) | MIC (Saccharomyces cerevisiae [18]): 4 mg/L (≈ 11.4 µM) | MIC (Saccharomyces cerevisiae [19]): > 64 mg/L | Activity (Saccharomyces cerevisiae [20]): Active | inhibition (Candida albicans [21]): Active | MIC (Saccharomyces cerevisiae [22]): 2 mg/L (≈ 5.72 µM) | MIC50 (Saccharomyces cerevisiae [22]): 1 mg/L (≈ 2.86 µM) | MIC (Saccharomyces cerevisiae [23]): 32 mg/L (≈ 91.6 µM) | Activity (Trichosporon asahii): inactive | MIC (Saccharomyces cerevisiae [24]): 8 mg/L (≈ 22.9 µM) | MFC (Nakaseomyces glabratus [25]): 32 mg/L (≈ 91.6 µM) | MIC (Nakaseomyces glabratus [26]): 2 mg/L (≈ 5.72 µM) | MIC50 (Nakaseomyces glabratus [26]): 1 mg/L (≈ 2.86 µM)
